Article PMC4470474 (Analytical biochemistry, 2014)
Where two headings read alike, the source gives them in different places.

What was measured:
HDAC3/NCOR1 = HDAC3/NCOR1 (Homo sapiens, UniProt O15379+O75376); test: Optimized stopped coupled acetate assay, HDAC3/NCOR1-catalyzed deacetylation; assay type: biochemical; conditions: 100 μM peptide, 0.5 μM HDAC3/NCOR1
Method in brief: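 Started with 0.5 μM HDAC3/NCOR1 and quenched with 0.37% HCl at 0, 30, 60 and 90 min. Flash frozen at −80°C, then neutralised with 0.6% NaHCO₃. Pre-equilibrated ACS/citrate synthase/MDH coupler mix (ATP, NAD⁺, CoA, malate) added, 40 min at RT. NADH fluorescence read at ex 340/em 460 nm.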

Co(II)-HDAC8 [1] = molecular target: T1, Co(II)-HDAC8 (Homo sapiens, UniProt Q9BY41); test: Optimized continuous coupled acetate assay, HDAC8-catalyzed deacetylation; assay type: biochemical; conditions: Figure 5 legend, 100 μM peptide
T1 sequence (Q9BY41 1-377): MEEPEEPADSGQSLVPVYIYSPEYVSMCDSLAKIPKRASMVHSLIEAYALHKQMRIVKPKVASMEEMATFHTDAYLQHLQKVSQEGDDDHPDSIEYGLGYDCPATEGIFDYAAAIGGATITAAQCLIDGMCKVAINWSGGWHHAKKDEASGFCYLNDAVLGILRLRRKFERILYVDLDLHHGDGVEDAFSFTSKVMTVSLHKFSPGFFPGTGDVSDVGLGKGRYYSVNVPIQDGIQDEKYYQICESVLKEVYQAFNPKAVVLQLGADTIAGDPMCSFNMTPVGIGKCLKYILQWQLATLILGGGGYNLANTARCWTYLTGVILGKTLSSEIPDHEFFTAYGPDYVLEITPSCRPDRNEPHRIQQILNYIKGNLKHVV
Method in brief: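 Continuous coupled format in EDTA-stripped plates. Mixed 2:1 with Ac-KGGAKac-NH₂ (100 μM final). Started with Co(II)-HDAC8 (0.5–1 μM final). Rate taken from time-dependent NADH fluorescence (ex 340/em 460 nm).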

Co(II)-HDAC8 [2] = molecular target: T1, Co(II)-HDAC8; assay type: biochemical; conditions: for substrate inhibition at higher peptide concentrations: peptide 0 – 1600 μM; for effect of pre-incubation of the peptide with Chelex 100 on observed activity: ~6 % (v/v) Chelex 100, room temperature, three hours
HDAC8 [3] = test: Inhibition of HDAC8 activity by magnesium; assay type: biochemical, human; conditions: 2 mM magnesium, continuous assay conditions; Figure S2
HDAC8 [4] = conditions: HDAC8-catalyzed deacetylation; ref [25]; cited from earlier work
Co(II)-HDAC8 [5] = molecular target: T1, Co(II)-HDAC8; test: Fluorescamine assay, HDAC8-catalyzed deacetylation; assay type: biochemical; conditions: 200 μM peptide, 0.5 μM HDAC8, 30°C
Method in brief: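 Started with 0.5 μM HDAC8 and quenched with 1 μM TSA at 0, 30, 60 and 90 min. Enzyme removed by 10K filtration. Flow-through mixed with 1 M boric acid pH 9 and fluorescamine, 10 min at RT. Fluorescence read at ex 340/em 460 nm against an N-α-acetyl lysine methyl ester standard curve (0–5 μM).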

[6] = Michaelis-Menten fit, stopped coupled assay, 30°C, pH 8

Chain of HDAC3/NCOR1 (O15379 whole entry): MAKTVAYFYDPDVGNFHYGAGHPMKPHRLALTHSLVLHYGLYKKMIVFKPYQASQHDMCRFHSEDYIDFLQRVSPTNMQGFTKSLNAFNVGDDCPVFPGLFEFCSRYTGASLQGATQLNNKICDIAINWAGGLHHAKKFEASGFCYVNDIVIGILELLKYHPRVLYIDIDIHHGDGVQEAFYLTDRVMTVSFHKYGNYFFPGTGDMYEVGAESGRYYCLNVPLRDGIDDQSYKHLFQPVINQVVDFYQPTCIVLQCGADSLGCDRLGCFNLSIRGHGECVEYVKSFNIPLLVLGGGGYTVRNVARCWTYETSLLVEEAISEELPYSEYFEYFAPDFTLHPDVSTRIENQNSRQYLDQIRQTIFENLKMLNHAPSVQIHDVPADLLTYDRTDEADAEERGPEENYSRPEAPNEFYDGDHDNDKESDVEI
Chain of HDAC3/NCOR1 (O75376 395-489 partner limits assumed): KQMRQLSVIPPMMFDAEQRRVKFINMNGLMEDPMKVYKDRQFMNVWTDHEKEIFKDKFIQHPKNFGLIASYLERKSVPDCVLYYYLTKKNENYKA

Ac-KGGAKac-NH2
initial rate of deacetylation (HDAC3/NCOR1): 0.015 ± 0.0016 µM/s
initial rate for deacetylation (Co(II)-HDAC8 [1]; 0.5 μM Co(II)-HDAC8): 0.011 ± 0.00041 µM/s
initial rate for deacetylation (Co(II)-HDAC8 [1]; 1 μM Co(II)-HDAC8): 0.022 ± 0.00043 µM/s
ΔΔG‡ (kcat/KM) (Co(II)-HDAC8 [2]; Ac-KGGAKac-NH2 compared to Ac-KGGAKac-COO^−): 1.6 kal/mol
initial rate for deacetylation (Co(II)-HDAC8 [2]; Figure 5 legend, side-by-side stopped assay, 0.5 μM Co(II)-HDAC8, 100 μM peptide): 0.018 ± 0.0021 µM/s
kcat/KM enhancement relative to Ac-KGGAKac-COO^− peptide (Co(II)-HDAC8 [2]; amide vs carboxylate): 9 fold
substrate inhibition at higher peptide concentrations (Co(II)-HDAC8 [2]; stopped coupled assay): modest to substantial inhibition was observed at higher peptide concentrations
effect of pre-incubation of the peptide with Chelex 100 on observed activity (Co(II)-HDAC8 [2]): no effect

magnesium
inhibition of HDAC8 activity (HDAC8 [3]): ~ 2 fold

Ac-KGGAKacW-NH2
increase of net transition state stabilization (Co(II)-HDAC8 [2]; addition of tryptophan or methylcoumarin moiety to the peptide): 0.1 to 0.5 kcal/mol
substrate inhibition at higher peptide concentrations (Co(II)-HDAC8 [2]; stopped coupled assay): modest to substantial inhibition was observed at higher peptide concentrations
effect of pre-incubation of the peptide with Chelex 100 on observed activity (Co(II)-HDAC8 [2]): no effect

Ac-KGGAKac-methylcoumarin [reference compound]
kcat/KM (HDAC8 [4]): 2800 M⁻¹ s⁻¹
ΔΔG‡ (kcat/KM) (Co(II)-HDAC8 [2]; Ac-KGGAKac-methylcoumarin compared to the C-terminal carboxylate peptide): 2.3 kcal/mol

Ac-KGGAKac-COO^−
deacetylation rate (Co(II)-HDAC8 [5]): 0.0027 ± 0.0008 µM/s
lowering of kcat/KM relative to methylcoumarin peptide (Co(II)-HDAC8 [2]; C-terminal carboxylate vs methylcoumarin): 50 fold
Km (Co(II)-HDAC8 [2]; [6]): 730 µM
kcat (Co(II)-HDAC8 [2]; [6]): 0.041 s⁻¹
kcat/KM (Co(II)-HDAC8 [2]; [6]): 56 M⁻¹ s⁻¹
deacetylation rate (Co(II)-HDAC8 [2]; coupled acetate assay, 200 μM peptide, 0.5 μM HDAC8): 0.0021 ± 0.0003 µM/s
